dFosB activator: activators of delta FosB homodimer, primary screen, biochemical, fluorescence polarization, TAMRA-CDK5 oligo, single point; Protein FosB (Mus musculus), P13346; purified delta FosB; percent of positive-control signal above neutral wells; activation, % at 25 µM; 340,000 tested, 0.99% active;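 active = mean activation above about 17%, with every replicate also reaching it, limit read from the data, passing the limit was not always enough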
PAX8 inh HTS: inhibitors of PAX8-driven TPO luciferase reporter, primary screen, RMG-I cells, single concentration. SteadyGlo, 24 h. inhibition, % at 12.6 µM. 360,000 tested, 1.2% active. AID 652154, 2013;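 active = mean replicate inhibition at least 60% with every replicate also reaching 60%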;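 also: luciferase light reporting Pax8 driven TPO promoter activity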
HIV Env fusion: inhibitors of HIV-1 Env-driven cell-cell fusion, primary screen, HeLa-JRFL effector, CEM21 target cells, luciferase; 360,000 tested, 1.1% active; AID 651610, 2012; inhibition, % at 12.3 µM;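 active = mean replicate inhibition score of at least 50 and every replicate individually at or above 50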
CDK5 p35 inh: inhibitors of human CDK5/p35 kinase, primary screen, biochemical, single concentration; 330,000 tested, 0.01% active; inhibition, % at 10 µM; Cyclin-dependent kinase 5 (Homo sapiens) + Cyclin-dependent kinase 5 activator 1 (Homo …; Recombinant CDK5/p35, ADP-Glo luminescence, 60 min; AID 488839, 2010;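 active = highest replicate inhibition of at least 50% and at least 75% of replicates reaching 50%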
Target sequence (Q00535 whole entry, looked up): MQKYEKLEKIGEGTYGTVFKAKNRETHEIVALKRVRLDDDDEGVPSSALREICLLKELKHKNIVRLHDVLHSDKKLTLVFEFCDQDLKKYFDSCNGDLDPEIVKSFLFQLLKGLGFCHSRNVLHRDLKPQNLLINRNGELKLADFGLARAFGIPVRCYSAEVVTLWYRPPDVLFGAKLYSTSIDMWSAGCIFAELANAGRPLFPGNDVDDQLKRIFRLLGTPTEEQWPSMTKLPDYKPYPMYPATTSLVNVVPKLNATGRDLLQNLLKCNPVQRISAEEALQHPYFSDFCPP
Target sequence (Q15078 whole entry, looked up): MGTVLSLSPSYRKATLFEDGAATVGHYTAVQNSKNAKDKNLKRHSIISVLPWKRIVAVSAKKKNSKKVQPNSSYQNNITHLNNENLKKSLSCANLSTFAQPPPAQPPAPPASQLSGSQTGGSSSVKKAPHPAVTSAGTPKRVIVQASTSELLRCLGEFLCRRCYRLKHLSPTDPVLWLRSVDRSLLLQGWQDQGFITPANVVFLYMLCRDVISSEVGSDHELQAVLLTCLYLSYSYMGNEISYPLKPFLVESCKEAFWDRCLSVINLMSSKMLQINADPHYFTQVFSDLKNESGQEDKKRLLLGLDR
Cneo AK release: Cryptococcus neoformans cell lysis inducers, primary screen, AK release luminescence, single concentration; 360,000 tested, 0.2% active; lysis activity, % at 15 µM; C. neoformans lysis, adenylate kinase release luminescence, 4 h; normalised: neutral wells 0, clomiphene wells 100; AID 651654, 2012;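 active = mean lysis activity across replicates of at least 80%, whatever share of replicates individually reach that level; inactive = mean lysis activity below 80%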
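Material: C. neoformans cells; Schedule: 4 h static compound exposure, 37 °C, read 1 h post-reagent; Measured by: adenylate kinase release luminescence; Read-out: signal increase indicating cell lysis; Controls: Clomiphene as positive lysis control.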
INS-1E GSIS act: GLuc luminescence reporter in INS-1E cells, primary screen for activators of glucose-dependent secretion of insulin; 370,000 tested, 0.61% active; activation, % at 16.6 µM; INS-1E GLuc reporter insulin secretion, 2-3 h;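 active = lowest replicate activation of at least 40%, so every replicate reaches that level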
A number is an active result; [ ] = dose if it differs, or a comment. This is a sample that favours compounds with a hit; in the whole collection about 2.9% have one here.

How did COc1cccc(CN(C)C(=O)C(CCSC)NS(=O)(=O)c2ccc3c(c2)OCCO3)c1OC (stereo not given) do in these assays?
dFosB activator: inactive; PAX8 inh HTS: 70.1; HIV Env fusion: inactive; CDK5 p35 inh: inactive; INS-1E GSIS act: inactive

Results for C/C=C/c1cnc2c(c1)C(=O)N([C@H](C)CO)C[C@H](C)[C@H](CN(C)S(=O)(=O)c1ccccc1)O2 ?
HIV Env fusion: inactive; Cneo AK release: inactive; INS-1E GSIS act: inactive

Results for CCCN(C)C[C@@H]1Oc2cc(C#Cc3ccccc3)ccc2S(=O)(=O)N([C@@H](C)CO)C[C@@H]1C ?
HIV Env fusion: inactive; Cneo AK release: inactive; INS-1E GSIS act: inactive

What do the screens show for `Cc1nc2ccc(NC(=O)c3ccc(Cl)c(S(=O)(=O)N(C)c4ccccc4)c3)cc2s1`?
dFosB activator: inactive; PAX8 inh HTS: inactive; HIV Env fusion: 74; CDK5 p35 inh: inactive; Cneo AK release: inactive; INS-1E GSIS act: inactive

Results for CCOc1ccc(N2CC(NS(=O)(=O)c3cccs3)CC2=O)cc1 (stereo not given) ?
dFosB activator: inactive; PAX8 inh HTS: inactive; HIV Env fusion: 56; CDK5 p35 inh: inactive; Cneo AK release: inactive; INS-1E GSIS act: inactive

How did Oc1ccc(C[C@H]2CN([C@@H](Cc3ccccc3)CN3CCC[C@@H]3CN3C(=S)NC[C@@H]3Cc3ccccc3)C(=S)N2CC2CCCCC2)cc1 do in these assays?
PAX8 inh HTS: inactive; HIV Env fusion: inactive; Cneo AK release: inactive; INS-1E GSIS act: inactive

How did CC(=O)Nc1ccc(NC(=O)c2cc(=O)c3cc(C)cc(C)c3o2)cc1 do in these assays?
dFosB activator: inactive; PAX8 inh HTS: inactive; HIV Env fusion: inactive; CDK5 p35 inh: inactive; Cneo AK release: inactive; INS-1E GSIS act: inactive

How did COc1cccc(NC(=O)N2CC(=O)N3[C@H](CO)[C@H](c4ccc(C#CC5CCCC5)cc4)[C@H]3C2)c1 do in these assays?
PAX8 inh HTS: inactive; INS-1E GSIS act: inactive

Results for Cc1ccc2cc3c(N)c(C(=O)N4CCOCC4)sc3nc2c1 ?
dFosB activator: inactive; HIV Env fusion: inactive; CDK5 p35 inh: inactive; INS-1E GSIS act: inactive

How did CN(C)C(=O)C[C@@H]1CC[C@@H](NC(=O)Nc2cccc(F)c2)[C@@H](CO)O1 do in these assays?
PAX8 inh HTS: inactive; HIV Env fusion: inactive; Cneo AK release: inactive; INS-1E GSIS act: inactive

How did Cc1cccc(-c2ccc([C@@H]3[C@H]4CN(C(=O)c5cccnc5)CC(=O)N4[C@H]3CO)cc2)c1 do in these assays?
PAX8 inh HTS: inactive; INS-1E GSIS act: inactive

How did C[C@@H]1CCCCO[C@H](CN(C)Cc2ccccc2)[C@@H](C)CN([C@@H](C)CO)C(=O)c2cc(NS(=O)(=O)c3ccc(Cl)cc3)ccc2O1 do in these assays?
PAX8 inh HTS: 74.8; HIV Env fusion: inactive; Cneo AK release: inactive; INS-1E GSIS act: inactive

How did COc1ccc(S(=O)(=O)N2C(=O)/C(=C3\SC(N)=NC3=O)c3ccccc32)cc1 do in these assays?
dFosB activator: 23.6; PAX8 inh HTS: inactive; HIV Env fusion: inactive; CDK5 p35 inh: inactive; Cneo AK release: inactive; INS-1E GSIS act: inactive

Results for CC(C)c1nnc(NC(=O)CCS(=O)(=O)c2nc(-c3cccs3)cc(C(F)(F)F)n2)s1 ?
dFosB activator: inactive; HIV Env fusion: 85; CDK5 p35 inh: inactive

How did COc1ccc(Nc2nc(N)nc(CCl)n2)cc1 do in these assays?
dFosB activator: inactive; PAX8 inh HTS: 101; HIV Env fusion: inactive; CDK5 p35 inh: inactive; Cneo AK release: inactive; INS-1E GSIS act: inactive

What do the screens show for `N#Cc1cccc(-c2ccc3c(c2)[C@@H]2[C@@H](CCN2S(=O)(=O)c2ccc(F)cc2)[C@H](CO)N3)c1`?
PAX8 inh HTS: inactive; Cneo AK release: inactive; INS-1E GSIS act: inactive

Results for Cc1cc(C(F)F)n2ncc(C(=O)NCc3ccccc3F)c2n1 ?
dFosB activator: inactive; PAX8 inh HTS: inactive; CDK5 p35 inh: inactive; INS-1E GSIS act: inactive
